Legend:
CDK2 = CDK2 (Homo sapiens, UniProt P24941); assay: In vitro CDK2 enzyme inhibition; type: biochemical
HepG2 cells = assay: MTT cytotoxicity assay, HepG2; type: cell-based; settings: Homo sapiens, HepG2, 48 h, read-out: IC50 HepG2
MCF-7 cells [1] = assay: MTT cytotoxicity assay, MCF-7; type: cell-based; settings: Homo sapiens, MCF7, 48 h, read-out: IC50 MCF-7
Bcl-2 = Bcl-2 level by ELISA in treated MCF-7 cells; type: cell-based, human
MCF-7 cells [2] = assay: Cell cycle analysis; type: cell-based, human
How it was run: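 MCF-7 cells were exposed for 48 h, harvested by trypsinization and washed twice in PBS. Fixed in ice-cold 60% (w/w) ethanol at 4 °C for 12 h, then rewashed in PBS. Stained 30 min in buffer with RNase and propidium iodide. Flow cytometry gave the % of cells in G1, S and G2, with untreated MCF-7 as control.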

Bax = Bax level by ELISA in treated MCF-7 cells; type: cell-based, human
MCF-7 cells [3] = assay: Annexin V-FITC/PI apoptosis assay; type: cell-based, human; settings: MCF-7, 48 h at IC50
How it was run: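 Treated MCF-7 cells for 48 h, then trypsinized and washed in PBS. Stained with annexin V-FITC plus propidium iodide at room temperature in the dark, per kit instructions, then read on a FACScan flow cytometer. Quadrants: upper left necrotic, upper right late apoptotic, lower right early apoptotic, lower left living. Untreated MCF-7 served as control.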

Row | IC50 (CDK2) | SMILES | IC50 (HepG2 cells) | IC50 (MCF-7 cells [1]) | further results
1 | 1.05 ± 0.2 µM | Cc1cccc(N=Nc2c(N)nn(-c3ccccn3)c2N)c1 [Compound 2, 1-(2-Pyridinyl)-4-(3-tolyldiazenyl)-1H-pyrazole-3,5-diamine] | – | – | –
2 | 1.2 ± 0.15 µM | CC(=O)c1ccc(N=Nc2c(N)nn(-c3ccccn3)c2N)cc1 [Compound 3, 1-(4-((3,5-Diamino-1-(2-pyridinyl)-1H-pyrazol-4-yl)diazenyl)phenyl)ethan-1-one] | – | – | –
3 | 0.75 ± 0.05 µM | Nc1nn(-c2ccccn2)c(N)c1N=Nc1ccc(S(=O)(=O)O)cc1 [Compound 4, 4-((3,5-Diamino-1-(2-pyridinyl)-1H-pyrazol-4-yl)diazenyl)benzenesulfonic acid] | 53.8 ± 3.2 µM | 48.7 ± 2.8 µM | –
4 | 0.56 ± 0.03 µM | Nc1nn(-c2ccccn2)c(N)c1N=Nc1ccc(C(=O)O)c(O)c1 [Compound 5, 4-((3,5-Diamino-1-(2-pyridinyl)-1H-pyrazol-4-yl)diazenyl)-2-hydroxybenzoic acid] | 13.1 ± 1.1 µM | 8.03 ± 0.6 µM | decrease of anti-apoptotic Bcl-2 level in comparison with control (Bcl-2): 3 fold; Bcl-2 (Bcl-2; control 5.31 ± 0.5): 1.72 ± 0.08 ng/mL; Bcl-2 FLD (Bcl-2; relative to control = 1): 0.3; fold increase in S phase in comparison to control (MCF-7 cells [2]; MCF-7): 1.2 fold; % S (MCF-7 cells [2]; MCF-7, 48 h at its IC50, control 35.52): 41.02%; % G1 (MCF-7 cells [2]; MCF-7, 48 h at its IC50, control 38.02): 11.98%; Bax/Bcl-2 ratio in comparison with control (Bax): approximately 20 fold; Bax (Bax; control 57.22 ± 0.9): 369.15 ± 0.7 pg/mL; Bax FLD (Bax; relative to control = 1): 6.45 fold; CDK2 inhibitory activity relative to roscovitine (CDK2): 2 fold; Late apoptosis (MCF-7 cells [3]; control 0.04): 8.10%; Necrosis (MCF-7 cells [3]; control 0.18): 0.02%; Early apoptosis (MCF-7 cells [3]; control 0.43): 71.1%; Total (apoptosis/necrosis) (MCF-7 cells [3]; control 0.65): 79.22
5 | 0.46 ± 0.02 µM | NC(N)=NS(=O)(=O)c1ccc(N=Nc2c(N)nn(-c3ccccn3)c2N)cc1 [Compound 6, 4-((3,5-Diamino-1-(2-pyridinyl)-1H-pyrazol-4-yl)diazenyl)-N-(diaminomethylene)benzenesulfonamide] | 22.8 ± 1.5 µM | 26.1 ± 1.7 µM | CDK2 inhibitory activity relative to roscovitine (CDK2): 2 fold
6 | 0.77 ± 0.05 µM | Nc1nn(-c2ccccn2)c(N)c1N=Nc1ccc(N=Nc2ccccc2)cc1 [Compound 7, 4-((4-(Phenyldiazenyl)phenyl)diazenyl)-1-(2-pyridinyl)-1H-pyrazole-3,5-diamine] | 67.1 ± 3.5 µM | 35.1 ± 2.2 µM | –
7 | 1.46 ± 0.5 µM | Nc1nn(-c2ccccn2)c(N)c1N=Nc1cc(Cl)c(Cl)cc1Cl [Compound 8, 1-(2-Pyridinyl)-4-((2,4,5-trichlorophenyl)diazenyl)-1H-pyrazole-3,5-diamine] | – | – | –
8 | 1.5 ± 0.7 µM | Nc1nn(-c2ccccn2)c(N)c1N=Nc1cccc([N+](=O)[O-])c1 [Compound 9, 4-((3-Nitrophenyl)diazenyl)-1-(2-pyridinyl)-1H-pyrazole-3,5-diamine] | – | – | –
9 | 0.85 ± 0.05 µM | COc1ccc(N=Nc2c(N)nn(-c3ccccn3)c2N)cc1 [Compound 10, 4-((4-Methoxyphenyl)diazenyl)-1-(2-pyridinyl)-1H-pyrazole-3,5-diamine] | 41.6 ± 2.4 µM | 15.4 ± 1.2 µM | –
10 | 0.45 ± 0.02 µM | Nc1nn(-c2ccccn2)c(N)c1N=Nc1ccccc1Cl [Compound 11, 4-((2-Chlorophenyl)diazenyl)-1-(2-pyridinyl)-1H-pyrazole-3,5-diamine] | 74.2 ± 3.8 µM | 61.8 ± 3.4 µM | CDK2 inhibitory activity relative to roscovitine (CDK2): 2 fold
11 | 1.24 ± 0.85 µM | Nc1nn(-c2ccccn2)c(N)c1N=Nc1nccs1 [Compound 12, 1-(Pyridin-2-yl)-4-(thiazol-2-yldiazenyl)-1H-pyrazole-3,5-diamine] | – | – | –
12 | – | COc1cccc2c1C(=O)c1c(O)c3c(c(O)c1C2=O)C[C@@](O)(C(=O)CO)C[C@@H]3O[C@H]1C[C@H](N)[C@H](O)[C@H](C)O1 [DOX, doxorubicin, reference compound] | 4.5 ± 0.2 µM | – | –
